This is a sample that favours compounds with a hit; in the whole collection about 3.7% have one here.
SR-BI HDL uptake: blocks mouse SR-BI lipid uptake from DiI-HDL. inhibition, % at 12.5 µM. 320,000 compounds, 0.96% hits. ldlA[mSR-BI] CHO cells, DiI-HDL uptake fluorescence, 3 h;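 active = mean replicate inhibition of at least 70% and a set share of replicates each scoring 70 or more; inconclusive = meets just one of the two criteria; inactive = fails both criteria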;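 note: 0% = median of neutral control wells and 100% = median of positive control wells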
SR-BI DiI-HDL act: enhances SR-BI lipid uptake from DiI-HDL | CHO ldlA[mSR-BI] cells, DiI-HDL uptake fluorescence, 3 h; 100 = double the neutral-control signal | activation, % at 12.5 µM | 320,000 compounds, 0.096% hits | AID 504775;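 active = mean replicate activation of at least 60% and every replicate at or above 60%; inconclusive = mean or all-replicate condition met, but not both; inactive = mean below 60% and not all replicates reaching 60%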;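 note: 0% = median plate neutral-control signal and 100% = twice that signal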
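Assay system: CHO ldlA[mSR-BI] cells, LDL receptor-null, SR-BI overexpressing; medium: Ham's F12 with 0.5% BSA, HEPES 25 mM, pH 7.4; also added: DiI-HDL 10 µg/mL; timing: 3 h uptake period with compound, 37 °C; signal: DiI fluorescence, bottom read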
AHR activator: activators of human aryl hydrocarbon receptor; P35869; AHR-responsive luciferase reporter cells, luminescence; activation, % at 5 µM; 320,000 compounds, 2.5% hits; in the data active = activation above about 47%;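 note: 0% = vehicle wells and 100% = reference agonist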
GASC-1 inh: human JMJD2C demethylase inhibition; inhibition, % at 2.35 µM; GST-JMJD2C(1-420) H3K9me3 demethylation, DELFIA europium; Q9H3R0; AID 2099; 330,000 compounds, 0.069% hits;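 active = more than half of a compound's replicate wells show inhibition beyond 50%, single wells judged on their own value; inconclusive = some, but no more than half, of replicates pass 50% inhibition; inactive = no replicate passes 50% inhibition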;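 note: signal counts dimethyl H3K9 product captured on neutravidin plate; 0% = median of DMSO wells and 100% = 0.3 times that DMSO median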
Target sequence (Q9H3R0 1-420 limits assumed): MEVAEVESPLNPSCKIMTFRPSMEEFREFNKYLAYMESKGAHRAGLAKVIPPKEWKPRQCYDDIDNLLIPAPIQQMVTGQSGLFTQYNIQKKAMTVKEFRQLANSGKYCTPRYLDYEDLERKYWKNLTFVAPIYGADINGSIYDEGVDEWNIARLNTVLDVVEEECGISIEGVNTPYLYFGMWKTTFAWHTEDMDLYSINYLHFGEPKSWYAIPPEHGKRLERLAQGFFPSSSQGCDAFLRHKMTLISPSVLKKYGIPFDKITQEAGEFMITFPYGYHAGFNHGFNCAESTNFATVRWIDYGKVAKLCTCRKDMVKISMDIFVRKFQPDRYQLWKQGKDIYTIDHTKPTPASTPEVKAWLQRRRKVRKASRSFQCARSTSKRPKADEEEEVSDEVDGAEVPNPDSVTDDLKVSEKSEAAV
FXN GAA850 act: activators of GAA850 frataxin (FXN) promoter | activation, % at 6 µM | AID 540364 | HEK293 lucGAA850 FXN promoter luciferase reporter, 24 h; percent of 10 µM SAHA response | 360,000 compounds, 0.56% hits;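 active = activation above the average of all compounds screened plus 3 SD, cutoff fixed separately per campaign, cut at about 7.5% in these data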;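 note: 0% = DMSO wells and 100% = 10 µM SAHA wells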
* = called active by the depositor; u = inconclusive; x = not tested or not shown.

SMILES	SR-BI HDL uptake	SR-BI DiI-HDL act	AHR activator	GASC-1 inh	FXN GAA850 act
CCN1/C(=C\c2ccc3cc(C)ccc3[n+]2CC)Sc2cc(C)c(C)cc21	85*	-85	x	6	-6
COc1ccc(C(=O)Nc2ccc(NS(=O)(=O)c3ccccc3)cc2)cc1OC	74*	-74	4	-4	1
CC(=O)Oc1ccc(C(=O)Nc2cc(C)on2)cc1	-3	3	1	6	2
CCn1cc(Br)c(C(=O)Nc2sc3c(c2C(N)=O)CCCC3)n1	8	-8	57*	0	-1
Cc1cc(Br)cc(/C=N/NC(=O)c2ccc3c(c2)OCO3)c1O	146*	-146	62*	2	-2
COc1cc(NC(=O)c2ccc(Cl)cc2)c(Cl)cc1NC(=O)c1cccnc1	26	-26	53*	-3	2
Clc1ccc(Cn2ccc(-c3ccc4c(c3)OCO4)n2)cc1Cl	13	-13	51*	-3	2
CC1(C)CC2(CC(c3ccccc3F)c3ccc(O)c(O)c3O2)NC(=S)N1 (configuration not stated)	33	-33	0	7	-1
COc1ccc(-c2csc(C3=C(O)CN(C(C)C)C3=N)n2)cc1OC	84*	-84	-3	-4	2
C/C(=N/Nc1nc(C)cc(-c2ccccc2)n1)c1ccco1	27	-27	43	6	1
CCOc1cc(C(=O)CCC(=O)OCC(=O)N2c3ccccc3NC(=O)C2(C)C)ccc1O	22	-22	2	4	1
O=C(CN1N=C(C(F)(F)F)CC1(O)c1ccc([N+](=O)[O-])cc1)c1ccccc1 (configuration not stated)	4	-4	1	-5	2
COc1ccc(NC(=O)C(C)N2CCN(C)CC2)cc1 (configuration not stated)	2	-2	2	-11	1
CC(C)CNc1ncnc2c1ncn2[C@H]1CN(CCN2CCOCC2)C[C@@H](CO)O1	x	x	x	x	-1
COc1ccc(/C=N/NC(=O)CCn2c3ccccc3c3ccccc32)cc1OC	5	-5	69*	8	2
CCC(=O)N1CCc2cc(Br)cc(S(=O)(=O)CC(=O)OC)c21	11	-11	-1	99*	0
Cn1ncc(Br)c1C(=O)Nc1ccc(Br)cn1	-7	7	175*	1	0
O=C(OCC(=O)N1CCCC1)c1cc(F)c(F)cc1Cl	-2	2	2	18	1
COc1ccc(NC(=O)C(=O)NCCO)cc1Cl	-5	5	59*	-5	1
COc1ccc(S(=O)(=O)N2CCCCCC2)cc1NC(=O)CCc1cc(OC)c(OC)c(OC)c1	16	-16	x	x	2
Cc1ccnc(NC(=O)c2cccc(NC(=O)c3ccc(Cl)cc3)c2)c1	89*	-89	x	x	3
Cc1sc(N)nc1-c1ccc2c(c1)OCCO2	-12	12	8	-5	2
Cn1cc(Br)c(C(=O)Nc2sc3c(c2C(N)=O)CCCC3)n1	x	x	2	1	5
CCOC(=O)C1(CCCc2ccccc2)CCN(C(=O)CN2C(=O)CSC2=O)CC1	5	-5	0	7	0
COCCN=c1scc(-c2cc(OC)c(OC)c(OC)c2)n1/N=C/c1c(C)[nH]c2ccccc12	92*	-92	56*	6	0
SMILES	SR-BI HDL uptake	SR-BI DiI-HDL act	AHR activator	GASC-1 inh	FXN GAA850 act
CCCC1CCC(c2ccc(C(=O)NN)cc2)CC1 (configuration not stated)	-161	161*	0	2	0
CN(c1ccc(O)cc1)c1nc(-c2cccs2)cs1	2	-2	47*	-19	1
COC(=O)Cc1c(C)c2ccc(OCC(=O)NC3CCS(=O)(=O)C3)cc2oc1=O (configuration not stated)	-8	8	-1	11	3
CC1CCN(c2c(NCC3CCC(C(=O)NCCCc4ccccc4)CC3)c(=O)c2=O)CC1 (configuration not stated)	x	x	1	55	x
O=C(Nc1ccc(N2CCCCC2)c(Cl)c1)c1ccc(N2CCOCC2)c([N+](=O)[O-])c1	87*	-87	-1	3	1
COc1ccc(C2CC(C(F)(F)F)n3nc(C(=O)Nc4c(C)n(C)n(-c5ccccc5)c4=O)c(Cl)c3N2)cc1 (configuration not stated)	x	x	3	-3	x
CCC(Oc1ccccc1)C(=O)Nc1cc(C(F)(F)F)ccc1N1CCOCC1 (configuration not stated)	-28	28	1	-8	2
O=C(O)CS(=O)(=O)c1ccc(C(F)(F)F)cn1	-17	17	-1	7	1
CCOc1ccc2c(C)nc(NC3=NC(C)(C)C=C(C)N3)nc2c1	29	-29	64*	5	1
O=C(NC(=S)NCCc1ccccc1)c1ccccc1	0	0	69*	6	4

Bioassay records deposited in PubChem by several laboratories.
